Assay outcomes: PubChem BioAssay, several laboratories
Rows were chosen to be rich in hits. Some 2.6% of all compounds tested hit in one or more screens of this group.
Cl transport mod: modulators of human KCC2 chloride dependent transport | Q9H2X9 | KCC2 cells, thallium flux FluoZin-2 fluorescence | B-score of Tl+ flux slope (higher = more flux/activation; lower = inhibition) at 10 µM | 190,000 tested, 2.2% active;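 active = thallium flux slope and its plate-corrected score both differing from the plate sample mean at a set confidence after two filtering rounds, in either direction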;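 note: slope of fluorescence scaled to starting intensity during 10 to 20 s after thallium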
Rad51 HR inh: Rad51 (human) homologous recombination inhibition. Q06609. hRad51 DNA strand exchange, fluorescence dequenching. inhibition, % at 10 µM. 200,000 tested, 0.085% active;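 active = inhibition above 40% at the single screening dose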;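 note: 0% = DMSO control wells and 100% = blanks with heterologous ssDNA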
Target sequence (Q06609 whole entry, looked up): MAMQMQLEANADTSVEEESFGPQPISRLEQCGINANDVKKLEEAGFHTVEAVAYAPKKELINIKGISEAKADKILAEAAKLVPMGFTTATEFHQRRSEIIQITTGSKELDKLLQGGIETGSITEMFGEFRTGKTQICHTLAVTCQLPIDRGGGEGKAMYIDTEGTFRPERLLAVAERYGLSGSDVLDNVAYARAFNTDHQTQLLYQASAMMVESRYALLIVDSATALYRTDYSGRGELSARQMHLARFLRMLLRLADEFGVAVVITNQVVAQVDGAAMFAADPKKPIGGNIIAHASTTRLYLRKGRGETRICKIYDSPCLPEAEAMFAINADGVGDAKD
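Material: human Rad51–ssDNA filaments; Probe or stimulus: labelled 47-mer dsDNA for strand exchange; Doses: single 10 µM dose; Incubation: 37 °C 15-min filament assembly, 30-min compound preincubation, 15-min exchange; Technique: FRET fluorescence dequenching, excitation 485 nm, emission 520 nm; Measure: Fluorescence-based percent inhibition, control- and blank-normalised; Benchmarks: plate control and blank wells.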
CHT allo act: allosterically activates the human high affinity choline transporter. Q9GZV3. B-score at 10 µM. CHT-expressing cells, membrane potential dye, choline EC20; active compounds read high; LV-AA mutant CHT in HEK293 cells. 310,000 tested, 0.49% active. AID 488977;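 active = initial fluorescence not abnormally high and integrated response B-score, plate-corrected, over 3 SD above library mean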
CHT block: human CHT choline transport inhibition. Q9GZV3. CHT-expressing cells, membrane potential dye, choline response; active compounds read low. B-score at 10 µM. 310,000 tested, 0.86% active. AID 488975;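 active = B-score over 3 SD under the library average, and starting fluorescence ratio not unusually high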;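 note: choline stimulus applied at its EC90 after an EC20 pre-addition; B-score computed on integrated fluorescence ratio after choline addition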
Active calls of the source: *; i = inactive; . = not tested or not shown.

SMILES	Cl transport mod	Rad51 HR inh	CHT allo act	CHT block
O=C1CN(C(=O)CSc2nc3ccccc3c(=O)n2Cc2ccc(F)cc2)c2ccccc2N1	19*	11	i	i
CCn1nnc(NC(=O)c2cccc(-c3cc4ccccc4oc3=O)c2)n1	-0.71	51*	i	i
CCCCOn1c(C)c(C(=O)OCC)c2c3nonc3ccc21	-3.5*	-2	i	i
N#Cc1c(-c2cccs2)nc(SCc2ccc(Cl)cc2)[nH]c1=O	-3.5*	4	.	.
Cc1cc(SC(C)C(=O)Nc2c(C)n(C)n(-c3ccccc3)c2=O)nc2ccccc12 (stereo not drawn)	0.5	4	i	i
O=C(Cn1nnc2ccccc21)OCC(=O)c1ccccc1	3.2*	-8	i	i
c1ccc2c(c1)OCC(c1nnc3sc(-c4ccc5c(c4)OCO5)nn13)O2 (stereo not drawn)	.	-3	i	i
Cc1ccc(C)c(CN2CCC(CNC(=O)CCc3nnc4ccc(N5CCC(C)CC5)nn34)CC2)c1	.	.	i	i
COC(=O)c1c(NS(=O)(=O)c2ccc(C)cc2)sc2c1CCC(C)C2 (stereo not drawn)	16*	.	i	i
COc1ccc(C(=O)NC(=S)Nc2ccc(CN3CCOCC3)cc2)cc1	0.3	-2	i	i
COc1cccc(-c2nnc(NC(=O)c3ccccc3Br)o2)c1	2.8	0	i	i
CCCC(=O)N1CCN(c2ccc(NC(=O)c3cc4ccccc4o3)cc2Cl)CC1	0.55	7	i	-7.4*
Cc1[nH]n(-c2ccc([N+](=O)[O-])cc2)c(=O)c1/C=N/N1CCOCC1	.	26	i	i
CC(=O)N1c2ccccc2N2C(c3c(C)c(C)cc(C)c3C)=NON12	-0.87	4	.	.
COc1ccc(NC(=O)CCNS(=O)(=O)c2ccc3c(c2)CC(C)N3C(=O)C2CC2)cc1 (stereo not drawn)	.	.	i	i
Cc1cc(C)c2c(c1)/C(=N/NC(=S)Nc1ccc(F)cc1)CCC2	2.9*	0	i	i
O=C1CCN(S(=O)(=O)c2cccs2)c2ccc(C(F)(F)F)cc2N1	-0.48	3	i	i
O=C(O)CN1C(=O)SC(Nc2ccc(Cl)cc2)C1=O (stereo not drawn)	-0.031	-11	i	i
CC1CCN(CCCNC(=O)c2cn(C)c3ccc(S(=O)(=O)N4CCCC4)cc3c2=O)CC1	0.46	-3	6.8*	i
S=C(Nc1cccc(Br)c1)c1ccccc1	3.7*	11	i	i
COC(=O)CN1C(c2ccccc2)=Nc2ccc(Cl)cc2C1c1ccccc1 (stereo not drawn)	-4*	-1	i	i
O=c1c2ccccc2nc2n1C(CSc1ccccc1)CS2 (stereo not drawn)	0.061	-21	i	i
CCOC(=O)C1(Cc2cccc(OC)c2)CCN(Cc2ccc(C)s2)CC1	0.13	4	i	i
O=C(c1ccccn1)c1cc2ccccc2n1S(=O)(=O)c1ccccc1	-0.067	.	i	i
OCCOCCn1c(-c2ccccc2)nc(=S)c2c1CCCC2	0.16	-5	6.4*	i
SMILES	Cl transport mod	Rad51 HR inh	CHT allo act	CHT block
Cc1cccc(NC(=S)N/C(=N/S(=O)(=O)c2ccccc2)c2ccccc2)c1	3.5*	2	i	i
CCCNC(=S)Nc1c(C)n(C)n(-c2ccccc2)c1=O	0.54	.	i	i
Cc1cc(C)n2nc(C(=O)OC(C)C(=O)c3ccccc3)nc2n1 (stereo not drawn)	.	.	i	i
CCOc1cc(C2NN=C(c3ccc(C)cc3)S2)ccc1O (stereo not drawn)	41*	-6	i	i
CCOC(=O)C1CCCN(C(=O)c2cc(CN3C(=O)c4ccccc4C3=O)ccc2OC)C1 (stereo not drawn)	.	.	i	i
O=C1CNC(=S)N1CCc1ccccc1Cl	0.0092	-10	i	-5.1*
CC(C)Oc1cccc(C(=O)NC(=S)Nc2ccccc2)c1	46*	11	i	i
COc1ccc2[nH]c3c(C)c4ccncc4c(C)c3c2c1	-0.23	47*	i	i
N=c1c(C(=O)NCc2ccc(F)cc2)cc2c(=O)n3ccccc3nc2n1Cc1cccnc1	.	-1	i	i
COc1ccc(NC(=O)c2cc([N+](=O)[O-])ccc2O)cc1	-3.3*	.	i	i
O=C(NC(=S)Nc1ccc(Cl)c(C(=O)O)c1)c1ccco1	.	.	i	i
O=Cc1c(N2CCN(CCO)CC2)nc2ccccn2c1=O	.	.	i	i
COc1ccc(C/C(C)=N/NC(=S)Nc2ccccc2)cc1	32*	-2	i	i
Cc1ccccc1C(=O)NNC(=S)Nc1cccc(C(F)(F)F)c1	-0.012	3	i	i
CC1CCCCN1C(=O)COC(=O)c1n[nH]c2ccccc12 (stereo not drawn)	-0.42	5	i	i
CC(=O)N(c1cccc(C(F)(F)F)c1)c1nc(/C=C/C(=O)O)cs1	0.32	40*	i	i
Cc1ccc(-c2nnc(CCC(=O)N(C)Cc3nccs3)o2)s1	0.098	3	i	i
Cc1cc(=O)cc(C)n1-c1ccc(F)cc1F	0.025	0	i	i
Oc1c(N=Nc2ccccn2)ccc2ccccc12	53*	-6	i	i
C(C#CCCCCCCCCC[n+]1ccccc1)#CCCCCCCCCC[n+]1ccccc1	.	.	7.6*	i
N#Cc1nc(Cc2cccc3ccccc23)oc1NCCN1CCCCC1	-4.3*	-4	i	i
COc1ccc(/C=C2\SC(=O)NC2=S)cc1OC	12*	-40	i	i
Nc1nc(Nc2ccc(Cl)cc2)nc2ccccc12	0.019	-6	i	-8.3*
CCOc1ccc2nc(Cl)c(CN(C(=O)c3cnccn3)C3CCCC3)cc2c1	-1.1	8	i	i
Cc1nonc1C1CCCN1Cc1cn[nH]c1-c1ccc2c(c1)OCO2 (stereo not drawn)	0.78	.	i	i
SMILES	Cl transport mod	Rad51 HR inh	CHT allo act	CHT block
O=C(/C=C/c1ccccc1)NC(=S)NNC(=O)c1ccco1	6.4*	-1	i	i
Cc1ccc(C(=O)CC(=O)c2cccc(F)c2)c(O)c1	22*	-2	i	i
C/C=C/C(O)c1ccc2ccccc2c1 (stereo not drawn)	.	.	i	i
COC(=O)c1ccc(-n2cc(-c3ccc(OC)cc3)[nH]c2=S)cc1	8.8*	.	i	i
O=C(Nc1ccccc1)C1=C[C@H](c2csc3ccccc23)C[C@H](OCc2ccc(CO)cc2)O1	0.16	-2	i	i
Cc1ccc(C)c(NC(=S)NNC(=O)c2csc(C(C)C)c2)c1	13*	-4	i	i
CC(C)N1CCN(Cc2coc3ccccc3c2=O)CC1CCO (stereo not drawn)	1.1	-4	i	i
O=C(CSc1nnc(Cc2ccccc2)o1)Nc1cccc(F)c1	.	.	i	i
